# Laboratory results: ChEMBL document CHEMBL1149572, “2-Aryl-N-acyl indole derivatives as liver X receptor (LXR) agonists” (Bioorg Med Chem Lett, 2007)
# Test system: HepG2
# Experiment: Induction of Lipogenesis in HepG2 cells at 10 uM relative to control
# Format: functional, Homo sapiens
# Conditions: not given
# In short: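 HepG2 cells pre-treated with vehicle or compound for 24 h, then given [14C]-glycerol and cultured a further 48 h. Cellular triglycerides extracted, separated by TLC and quantified by phosphorimaging. Lipogenesis expressed as fold-induction over vehicle-only control. Mean of triplicate samples, single experiment.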
row,Compound,Ratio
1,CC(C)(C)OC(=O)n1c(-c2ccc(CCC(=O)O)cc2)cc2ccccc21,1.2
2,CC(C)(C)OC(=O)n1c(-c2ccc(CCC#N)cc2)cc2ccccc21,2.5
3,O=C(O)Cc1cccc(OCCCN(Cc2cccc(C(F)(F)F)c2Cl)CC(c2ccccc2)c2ccccc2)c1,2.7
4,CC(C)(C)OC(=O)n1c(-c2ccc(CCC(N)=O)cc2)cc2ccccc21,2.7
5,CC(C)(C)OC(=O)n1c(-c2ccc3c(c2)CC(NS(=O)(=O)c2ccccc2)C3)cc2ccccc21 (centres undefined),3.1
6,N#CCCc1ccc(-c2cc3ccccc3n2C(=O)c2ccccc2)cc1,4

# Target: T1, Oxysterols receptor LXR-beta (Homo sapiens, UniProt P55055)
# T1 sequence (P55055 whole entry): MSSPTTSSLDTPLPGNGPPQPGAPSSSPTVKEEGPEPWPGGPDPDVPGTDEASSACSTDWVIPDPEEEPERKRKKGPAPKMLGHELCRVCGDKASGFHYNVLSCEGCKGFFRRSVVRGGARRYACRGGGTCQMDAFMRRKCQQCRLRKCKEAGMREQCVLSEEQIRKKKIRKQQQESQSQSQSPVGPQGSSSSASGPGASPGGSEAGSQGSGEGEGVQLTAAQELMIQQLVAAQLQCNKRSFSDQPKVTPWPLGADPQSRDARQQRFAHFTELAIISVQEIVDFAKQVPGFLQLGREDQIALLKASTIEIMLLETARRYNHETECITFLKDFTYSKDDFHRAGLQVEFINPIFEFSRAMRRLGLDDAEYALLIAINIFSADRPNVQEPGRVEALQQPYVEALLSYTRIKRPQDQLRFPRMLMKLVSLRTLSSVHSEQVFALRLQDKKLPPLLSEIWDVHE
# Experiment: Agonist activity at human LXRbeta receptor after 1 hr by HTRF cofactor recruitment assay
# Format: functional
# Conditions: not given
# In short: (§1)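 Cofactor recruitment was read by HTRF. Buffer was 50 mM Tris pH 7.5 with 50 mM KCl, 1 mM EDTA, 0.1% BSA and 1 mM DTT. Mixtures were shaken for 1 h at room temperature. Values are means of duplicates from a single experiment.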
row,Compound,EC50
1,CC(C)(C)OC(=O)n1c(-c2ccc(CCNC(=O)c3ccccc3)cc2)cc2ccccc21,1750 nM
2,CC(C)(C)OC(=O)n1c(-c2ccc(CCC(=O)O)cc2)cc2ccccc21,220 nM
3,CC(C)(C)OC(=O)n1c(-c2ccc(CCCO)cc2)cc2ccccc21,380 nM
4,CC(C)(C)OC(=O)n1c(-c2ccc(CCc3ccc(-c4ccccn4)s3)cc2)cc2ccccc21,230 nM
5,CC(C)(C)OC(=O)n1c(-c2ccc(CN)cc2)cc2ccccc21,5600 nM
6,CC(C)(C)OC(=O)n1c(-c2ccc(/C=C/C(N)=O)cc2)cc2ccccc21,4900 nM
7,CC(C)(C)OC(=O)n1c(-c2ccc(CCNS(=O)(=O)c3cccs3)cc2)cc2ccccc21,58 nM
8,CC(C)(C)OC(=O)n1c(-c2ccc(CCC#N)cc2)cc2ccccc21,130 nM
9,CC(C)(C)OC(=O)n1c(-c2ccc(OCCO)cc2)cc2ccccc21,420 nM
10,CC(C)CNC(=O)CCc1ccc(-c2cc3ccccc3n2C(=O)OC(C)(C)C)cc1,1510 nM
11,CC(C)(C)OC(=O)n1c(-c2ccc(CNS(=O)(=O)c3ccccc3)cc2)cc2ccccc21,220 nM
12,CC(C)(C)OC(=O)n1c(-c2cccc(CCNS(=O)(=O)c3ccccc3)c2)cc2ccccc21,420 nM
13,CC(C)(C)OC(=O)n1c(-c2ccc(CC#N)cc2)cc2ccccc21,300 nM
14,CC(C)(C)OC(=O)n1c(-c2ccc(CCCNS(=O)(=O)c3ccccc3)cc2)cc2ccccc21,350 nM
15,CC(C)(C)OC(=O)n1c(-c2ccc(CCC(N)=O)cc2)cc2ccccc21,57 nM
16,CNC(=O)CCc1ccc(-c2cc3ccccc3n2C(=O)OC(C)(C)C)cc1,490 nM
17,CC(C)(C)OC(=O)n1c(-c2ccc(CNC(=O)c3ccccc3)cc2)cc2ccccc21,1800 nM
18,CC(C)(C)OC(=O)n1c(-c2ccc(NS(=O)(=O)c3ccccc3)cc2)cc2ccccc21,1320 nM
19,CC(C)(C)OC(=O)n1c(-c2ccc(CCCNC(=O)c3ccccc3)cc2)cc2ccccc21,360 nM
20,O=C(NCCc1ccc(-c2cc3ccccc3n2C(=O)c2ccccc2)cc1)c1ccccc1,1780 nM
21,N#CCCc1ccc(-c2cc3ccccc3n2C(=O)c2ccccc2)cc1,12 nM
22,CC(C)(C)OC(=O)n1c(-c2ccc(CCNS(=O)(=O)c3ccccc3)cc2)cc2ccccc21,120 nM
23,CC(C)(C)OC(=O)n1c(-c2ccc(CCC(=O)Nc3ccccc3)cc2)cc2ccccc21,1780 nM

# Target: T1, Oxysterols receptor LXR-beta
# Experiment: Agonist activity at human LXRbeta receptor transfected in COS7 cells after 16 hrs by reporter transactivation assay
# Format: functional, cell-based, COS-7
# Conditions: not given
# In short: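 COS-7 cells were co-transfected for 24 h with human LXRb, RXRa and a luciferase reporter carrying three tandem LXR response elements. Cells were then treated with vehicle or compound for 16 h, and luciferase activity was measured in the lysate. EC50 was calculated from means of quadruplicates in a single experiment.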
row,Compound,EC50
1,CC(C)(C)OC(=O)n1c(-c2ccc(CCC(=O)O)cc2)cc2ccccc21,4580 nM
2,CC(C)(C)OC(=O)n1c(-c2ccc(CCC#N)cc2)cc2ccccc21,576 nM
3,CC(C)(C)OC(=O)n1c(-c2ccc(CCC(N)=O)cc2)cc2ccccc21,285 nM
4,N#CCCc1ccc(-c2cc3ccccc3n2C(=O)c2ccccc2)cc1,42 nM

# Test system: HepG2
# Experiment: Induction of SREBP1c gene expression in HepG2 cells at 10 uM relative to control
# Format: functional, Homo sapiens
# Conditions: not given
row,Compound,Ratio
1,CC(C)(C)OC(=O)n1c(-c2ccc(CCC#N)cc2)cc2ccccc21,2.5
2,O=C(O)Cc1cccc(OCCCN(Cc2cccc(C(F)(F)F)c2Cl)CC(c2ccccc2)c2ccccc2)c1,5.2
3,CC(C)(C)OC(=O)n1c(-c2ccc(CCC(N)=O)cc2)cc2ccccc21,4
4,CC(C)(C)OC(=O)n1c(-c2ccc3c(c2)CC(NS(=O)(=O)c2ccccc2)C3)cc2ccccc21 (centres undefined),3.1
5,N#CCCc1ccc(-c2cc3ccccc3n2C(=O)c2ccccc2)cc1,5.3

# Test system: THP-1
# Experiment: Induction of ABCA1 gene expression in THP1 cells at 10 uM relative to control
# Format: functional, Homo sapiens
# Conditions: not given
row,Compound,Ratio
1,CC(C)(C)OC(=O)n1c(-c2ccc(CCC(=O)O)cc2)cc2ccccc21,5.5
2,CC(C)(C)OC(=O)n1c(-c2ccc(CCC#N)cc2)cc2ccccc21,6
3,O=C(O)Cc1cccc(OCCCN(Cc2cccc(C(F)(F)F)c2Cl)CC(c2ccccc2)c2ccccc2)c1,10.7
4,CC(C)(C)OC(=O)n1c(-c2ccc(CCC(N)=O)cc2)cc2ccccc21,5.7
5,CC(C)(C)OC(=O)n1c(-c2ccc3c(c2)CC(NS(=O)(=O)c2ccccc2)C3)cc2ccccc21 (centres undefined),8.4
6,N#CCCc1ccc(-c2cc3ccccc3n2C(=O)c2ccccc2)cc1,10.3

# Target: T1, Oxysterols receptor LXR-beta
# Experiment: Agonist activity at human LXRbeta receptor transfected in COS7 cells after 16 hrs by reporter transactivation assay relative to GW-3965
# Format: functional, cell-based
# Conditions: cos-7
# In short: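 COS-7 cells were transfected for 24 h with human LXRb, RXRa and an LXR-response-element luciferase reporter, then exposed to vehicle or compound for 16 h. Luciferase in the lysate was quantified and expressed as percent of the maximum induction given by GW3965. Values come from quadruplicates in a single experiment.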
row,Compound,Efficacy
1,CC(C)(C)OC(=O)n1c(-c2ccc(CCC(=O)O)cc2)cc2ccccc21,76%
2,CC(C)(C)OC(=O)n1c(-c2ccc(CCC#N)cc2)cc2ccccc21,45%
3,O=C(O)Cc1cccc(OCCCN(Cc2cccc(C(F)(F)F)c2Cl)CC(c2ccccc2)c2ccccc2)c1,100%
4,CC(C)(C)OC(=O)n1c(-c2ccc(CCC(N)=O)cc2)cc2ccccc21,70%
5,CC(C)(C)OC(=O)n1c(-c2ccc3c(c2)CC(NS(=O)(=O)c2ccccc2)C3)cc2ccccc21 (centres undefined),43%
6,N#CCCc1ccc(-c2cc3ccccc3n2C(=O)c2ccccc2)cc1,39%

# Test system: THP-1
# Experiment: Induction of cholesterol efflux in THP1 cells
# Format: functional, cell-based
# Conditions: Homo sapiens
row,Compound,EC50
1,CC(C)(C)OC(=O)n1c(-c2ccc(CCC(=O)O)cc2)cc2ccccc21,7000 nM
2,CC(C)(C)OC(=O)n1c(-c2ccc(CCC#N)cc2)cc2ccccc21,2470 nM
3,CC(C)(C)OC(=O)n1c(-c2ccc(CCC(N)=O)cc2)cc2ccccc21,2400 nM
4,N#CCCc1ccc(-c2cc3ccccc3n2C(=O)c2ccccc2)cc1,51 nM

# Target: T2, Oxysterols receptor LXR-alpha (Homo sapiens, UniProt Q13133)
# T2 sequence (Q13133 whole entry): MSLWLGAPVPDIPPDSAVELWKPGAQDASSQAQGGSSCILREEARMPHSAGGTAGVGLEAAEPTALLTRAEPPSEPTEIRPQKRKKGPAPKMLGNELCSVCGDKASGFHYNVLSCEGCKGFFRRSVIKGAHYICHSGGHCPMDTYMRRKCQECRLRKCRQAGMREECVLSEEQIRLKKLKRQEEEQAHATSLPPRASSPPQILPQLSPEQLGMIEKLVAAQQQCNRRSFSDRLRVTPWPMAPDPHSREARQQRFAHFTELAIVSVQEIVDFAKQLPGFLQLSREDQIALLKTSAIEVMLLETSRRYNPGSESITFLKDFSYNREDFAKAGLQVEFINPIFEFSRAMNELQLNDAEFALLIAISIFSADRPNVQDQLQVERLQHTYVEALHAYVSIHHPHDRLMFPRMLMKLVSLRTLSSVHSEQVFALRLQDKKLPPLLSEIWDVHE
# Experiment: Agonist activity at human LXRalpha receptor after 1 hr by HTRF cofactor recruitment assay
# Format: functional
# Conditions: not given
# In short: as §1
row,Compound,EC50
1,CC(C)(C)OC(=O)n1c(-c2ccc(CCC(=O)O)cc2)cc2ccccc21,1150 nM
2,CC(C)(C)OC(=O)n1c(-c2ccc(CCC#N)cc2)cc2ccccc21,1190 nM
3,CC(C)(C)OC(=O)n1c(-c2ccc(CCC(N)=O)cc2)cc2ccccc21,1110 nM
4,N#CCCc1ccc(-c2cc3ccccc3n2C(=O)c2ccccc2)cc1,220 nM

# Test system: THP-1
# Experiment: Induction of cholesterol efflux in THP1 cells at 10 uM relative to control
# Format: functional, Homo sapiens
# Conditions: not given
# In short: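 THP-1 cells differentiated to macrophages with 200 nM PMA for 30 h. Labelled with 1,2-3H(N)-cholesterol for 18 h alongside acLDL and 200 nM PMA. Exposed to vehicle or compound for 6 h in serum-free medium with 2 mg/ml BSA, then 18 h more with apoA-I added. Supernatant radioactivity read as fold-induction over vehicle. Mean of triplicates, single experiment.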
row,Compound,Ratio
1,CC(C)(C)OC(=O)n1c(-c2ccc(CCC(=O)O)cc2)cc2ccccc21,1.4
2,CC(C)(C)OC(=O)n1c(-c2ccc(CCC#N)cc2)cc2ccccc21,2.2
3,O=C(O)Cc1cccc(OCCCN(Cc2cccc(C(F)(F)F)c2Cl)CC(c2ccccc2)c2ccccc2)c1,1.8
4,CC(C)(C)OC(=O)n1c(-c2ccc(CCC(N)=O)cc2)cc2ccccc21,1.9
5,CC(C)(C)OC(=O)n1c(-c2ccc3c(c2)CC(NS(=O)(=O)c2ccccc2)C3)cc2ccccc21 (centres undefined),1.6
6,N#CCCc1ccc(-c2cc3ccccc3n2C(=O)c2ccccc2)cc1,1.7
